Laboratory results as given in ChEMBL document CHEMBL1156119 (J Med Chem, 2009).
Active and inactive are the calls of the source. The calls are words filed in the database; no cut-off is given here.

Columns and labels:
SMB [1] = assay: Antiprion activity against Scrapie prion protein-mediated scrapie in mouse SMB cells assessed as remaining PrP-Sc level at 10 uM after 5 days by Bradford assay relative to control; format: cell-based
How it was run: (§1)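 SMB scrapie-infected mouse cells, non-neuronal, in medium 199 with 10% newborn calf and 5% fetal calf serum, seeded at 3 × 10⁴ cells/well and attached for 24 h. Compound DMSO stocks were diluted via HBSS into medium and applied for 5 days. Lysates of ~30-40 μg protein/well were dot-blotted, digested with proteinase K at 75 μg mL⁻¹ (1 h, 37 °C) and denatured in 1.8 M guanidine thiocyanate. Read-out was %PrP^Sc versus DMSO-only control, in triplicate.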

[2] = biological target: Major prion protein (Homo sapiens) (UniProt P04156); assay: Binding affinity to human PrP up to 40 uM by surface plasmon resonance assay
[3] = biological target: Major prion protein (Mus musculus) (UniProt P04925); assay: Binding affinity to mouse PrP up to 40 uM by surface plasmon resonance assay
[4] = Antiprion activity against Scrapie prion protein-mediated scrapie in mouse SMB cells assessed as remaining PrP-Sc level after 5 days by Bradford assay; format: cell-based; conditions: 120 h
How it was run: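 Same SMB dot-blot protocol with 5-day exposure. Compounds were rescreened over a range of concentrations to fit an EC₅₀ from dose-response curves. Each determination was run in triplicate, in at least two independent experiments. PrP^Sc was measured relative to an untreated DMSO-only control.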

SMB [5] = assay: Antiprion activity against Scrapie prion protein-mediated scrapie in mouse SMB cells assessed as remaining PrP-Sc level at 1 uM after 5 days by Bradford assay relative to control; format: cell-based
How it was run: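 Compound DMSO stocks were diluted via HBSS into medium and applied for 5 days. Lysates of ~30-40 μg protein/well were dot-blotted, digested with proteinase K at 75 μg mL⁻¹ (1 h, 37 °C) and denatured in 1.8 M guanidine thiocyanate. Read-out was %PrP^Sc versus DMSO-only control, in triplicate.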

SMB [6] = assay: Antiprion activity against Scrapie prion protein-mediated scrapie in mouse SMB cells by dot blot analysis; format: cell-based; how it was run: as §1
SMB [7] = assay: Antiprion activity against Scrapie prion protein-mediated scrapie in mouse SMB cells assessed as remaining PrP-Sc level at 24 uM after 5 days by Bradford assay relative to control; format: cell-based
[8] = Antiprion activity against Scrapie prion protein-mediated scrapie in RML mouse ScN2a cells assessed as reduction of PrP-Sc level after 6 days by immunoblotting; format: cell-based; conditions: 144 h
[9] = Antiprion activity against Scrapie prion protein-mediated scrapie in mouse ScNB cells assessed as PrP-res accumulation after 4 days by immunoblotting; format: cell-based; conditions: 96 h
[10] = Cytotoxicity against mouse SMB cells at 10 uM after 5 days by MTT assay; format: cell-based; conditions: 120 h
How it was run: (§2)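 SMB cells were seeded at 3 × 10⁴ cells/well and attached for 24 h. Compound was added from DMSO stock diluted through HBSS into the medium, and cells were exposed for 5 days. Viability was read by MTT assay following the standard reagent protocol.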

SMB [11] = assay: Antiprion activity against Scrapie prion protein-mediated scrapie in mouse SMB cells assessed as remaining PrP-Sc level at 20 uM after 5 days by Bradford assay relative to control; format: cell-based; how it was run: as §1
[12] = Cytotoxicity against mouse SMB cells at 20 uM after 5 days by MTT assay; format: cell-based; conditions: 120 h; how it was run: as §2

Major prion protein (Mus musculus), sequence (P04925 whole entry): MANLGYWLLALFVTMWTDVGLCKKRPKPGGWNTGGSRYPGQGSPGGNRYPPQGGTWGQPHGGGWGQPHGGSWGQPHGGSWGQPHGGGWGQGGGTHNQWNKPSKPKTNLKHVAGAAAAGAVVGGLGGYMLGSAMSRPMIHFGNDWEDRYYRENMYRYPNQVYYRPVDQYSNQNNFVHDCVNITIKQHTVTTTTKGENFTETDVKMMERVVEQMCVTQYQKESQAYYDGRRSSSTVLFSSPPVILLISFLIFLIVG

Structure (SMILES) | Activity [2] | Activity [3] | EC50 [4] | Activity (SMB [5]) | also measured
COc1cccc(NC(=O)C(=O)c2c[nH]c3ccccc23)c1 | inactive | inactive | 0.23 µM |  | Remaining PrP-Sc level (SMB [1]): 17.5%
O=C(Nc1ccc(F)nc1)C(=O)c1c[nH]c2ccccc12 |  |  | 1.21 µM | 52.3% | Activity (SMB [6]): Dose-dependent effect
O=C(Nc1cccc(F)c1)C(=O)c1c[nH]c2ccccc12 | inactive | inactive | 0.64 µM | 27.1% | 
CN(C(=O)C(=O)c1c[nH]c2ccccc12)c1ccccc1 |  |  |  |  | Activity (SMB [7]): 127%
COc1ccc(NC(=O)C(=O)c2c[nH]c3ccccc23)cc1 | inactive | inactive | 0.011 µM | 6.7% | 
CCN(CC)CCCC(C)Nc1c2ccc(Cl)cc2nc2ccc(OC)cc12 (configuration not stated) [QUINACRINE] |  |  | 0.42 µM |  | EC50 [8]: 0.3 µM
O=C(Nc1cnc2ccccc2c1)C(=O)c1c[nH]c2ccccc12 | inactive | inactive | 0.17 µM | 41.3% | 
O=C(Nc1ccc(N2CCCCC2)cc1)C(=O)c1c[nH]c2ccccc12 |  |  | 0.072 µM | 6.5% | Activity (SMB [6]): Dose-dependent effect
O=C(Nc1ccccc1)C(=O)c1c[nH]c2ccccc12 | inactive | inactive | 0.32 µM | 19.5% | 
COc1cc(/C=C/C(=O)CC(=O)/C=C/c2ccc(O)c(OC)c2)ccc1O [CURCUMIN] |  |  | 0.95 µM |  | EC50 [9]: 0.01 µM
O=C(Nc1ccc(N2CCOCC2)cc1)C(=O)c1c[nH]c2ccccc12 |  |  | 0.009 µM | 4.6% | Activity (SMB [6]): Dose-dependent effect
CC(C)NC(=O)C(=O)c1c[nH]c2ccccc12 |  |  |  |  | Activity [10]: Toxic; Remaining PrP-Sc level (SMB [11]): 74.9%; Activity [12]: Toxic
